Assay [1] relates to [Candida] zeylanoides. Description: Antifungal activity against Candida zeylanoides NRLL Y 1774 after 48 hrs by broth microdilution assay. It is filed as functional. The note with it: Dujonia zeylanoides, NRLL Y 1774, 48 h. Put shortly:
(§1)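 Broth microdilution of DMSO stocks serially diluted in sterile water (4 to 0.0039 mg/mL). Yeasts grown on SDA at 37 °C for 24 h, suspended in double-strength PDB at 10⁵ spores/mL. Incubated at 37 °C for 48 h, then sprayed with 0.5% aqueous TTC. MIC = lowest concentration inhibiting visible growth. Ketoconazole reference.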
For orientation: In broth dilution the organism is exposed to a series of concentrations in liquid medium.

For assay [2], the system named is Nakaseomyces glabratus. Description: Antifungal activity against Candida glabrata clinical isolate after 48 hrs by broth microdilution assay. It is filed as functional. Put shortly: as §1
A short description of assay [3]: Cytotoxicity against mouse NIH/3T3 cells after 24 hrs by XTT assay. It is filed as cell-based. To be noted: NIH3T3, 24 h. A digest of the protocol: (§2)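 A549 cells in RPMI and NIH/3T3 cells in DMEM, each with fetal calf serum, antibiotics and 7.5% NaHCO₃, at 37 °C, 5% CO₂. Seeded at 20,000 cells/well, 24 h, then compounds added in medium at 500–3.9 doses (final DMSO <0.1%) for 24 h. XTT read after 3 h at 480 nm (ref 680 nm). IC₅₀ by non-linear regression; triplicates; cisplatin control.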

Assay [4] concerns A549. Briefly: Antiproliferative activity against human A549 cells after 24 hrs by XTT assay. It is filed as functional, cell-based. The note with it: A549, 24 h. A digest of the protocol: as §2
For orientation: Tetrazolium assays rely on reduction of a dye to a coloured formazan, in cell work by metabolically active cells.

Assay [5] relates to Candida parapsilosis. Briefly: Antifungal activity against Candida parapsilosis NRLL Y 12696 after 48 hrs by broth microdilution assay. It is filed as functional. To be noted: Lodderomyces parapsilosis, NRLL Y 12696, 48 h. A digest of the protocol:
as §1

The test system of assay [6] is Aspergillus parasiticus. Briefly: Antifungal activity against Aspergillus parasiticus NRRL 465 after 72 hrs by broth microdilution assay. It is filed as functional. The note with it: NRRL 465, 72 h. Put shortly: (§3)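 Compounds dissolved in DMSO, diluted in sterile distilled water from 4 to 0.0039 mg/mL. Molds grown on PDA at 25 °C for 5 days, suspended in double-strength PDB at 10⁵ spores/mL. Incubated at 25 °C for 72 h; mycelial growth read under stereo microscope. MIC = lowest concentration inhibiting visible growth. Ketoconazole reference.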

Assay [7] has as its system Aspergillus niger. Description: Antifungal activity against Aspergillus niger ATCC 1094 after 72 hrs by broth microdilution assay. It is filed as functional. To be noted: ATCC 1094, 72 h. Put shortly: as §3
Assay [8] deals with Pichia kudriavzevii. Briefly: Antifungal activity against Candida krusei NRLL Y 7179 after 48 hrs by broth microdilution assay. It is filed as functional. To be noted: NRLL Y 7179, 48 h. Put shortly:
as §1

Assay [9] concerns Candida tropicalis. Description: Antifungal activity against Candida tropicalis NRLL Y 12968 after 48 hrs by broth microdilution assay. It is filed as functional. The note with it: NRLL Y 12968, 48 h. Put shortly:
as §1

Assay [10] deals with Candida albicans. Description: Antifungal activity against Candida albicans ATCC 90028 after 48 hrs by broth microdilution assay. It is filed as functional. The note with it: ATCC 90028, 48 h. Put shortly: as §1
Assay [11] concerns Aspergillus flavus. Description: Antifungal activity against Aspergillus flavus NRRL 980 after 72 hrs by broth microdilution assay. To be noted: NRRL 980, 72 h. It is filed as functional. A digest of the protocol:
as §3

For assay [12], the system named is Fusarium solani. Description: Antifungal activity against Fusarium solani NRRL 13414 after 72 hrs by broth microdilution assay. It is filed as functional. The note with it: NRRL 13414, 72 h. Put shortly:
as §3

≈ marks a conversion by molar mass, not a printed value. A value given as a limit tells only on which side of the number the result lay.

As a reminder, the MIC is the lowest concentration that inhibits growth of the organism. One may read the IC50 as the concentration needed to halve the response being measured.

On to `Fc1ccc(-c2csc(N3N=C(c4ccc(Cl)s4)CC3c3ccc(F)cc3)n2)cc1` (centres undefined), for which the MIC in [1], in [2], in [5], in assay [6], in assay [7] and in assay [8] was 250 µg/mL (≈ 546 µM) each time. For the same compound, the MIC in assay [9] amounted to 250 µg/mL (≈ 546 µM); in [10], 250 µg/mL (≈ 546 µM); in assay [11], 125 µg/mL (≈ 273 µM); in assay [12], 250 µg/mL (≈ 546 µM). Also, the 50% inhibitory concentration (IC50) in assay [3] and in assay [4] was > 500 µg/mL each time.

As for `O=[N+]([O-])c1ccc(-c2csc(N3N=C(c4ccc(Cl)s4)CC3c3ccc(F)cc3)n2)cc1` (centres undefined), the MIC in [1] amounted to 250 µg/mL (≈ 516 µM); in assay [2], 125 µg/mL (≈ 258 µM); in assay [5], 250 µg/mL (≈ 516 µM); in assay [6] it was 250 µg/mL (≈ 516 µM); in assay [7], 250 µg/mL (≈ 516 µM); in assay [8] it was 250 µg/mL (≈ 516 µM). Also, the MIC in assay [9], in [10], in assay [11] and in assay [12] was 250 µg/mL (≈ 516 µM) each time. Also, the IC50 in assay [3] and in assay [4] was > 500 µg/mL each time.

Source of the values: ChEMBL document CHEMBL3407339, “A novel series of thiazolyl-pyrazoline derivatives: synthesis and evaluation of antifungal activity, cytotoxicity and genotoxicity” (Eur J Med Chem, 2015).
